The values below come from PMC2862791 (Journal of controlled release : official journal of the …, 2010).

In series [1] the test system is 3T3-L1 cells. The experiment in a line: Cellular uptake and intracellular localization by confocal microscopy. The series is classed as cell-based. To be noted: 6-FAM-tagged ASO, 24 h; for cellular uptake, control group: non-differentiated control (Con) cells. Summed up:
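Control or normoxic-differentiated 3T3-L1 cells were detached at day 4 after induction and re-seeded on chambered coverglass at 70% confluency. After about 20 h, cells were given 6-FAM (3′)-labelled ASO conjugate, or equivalent ASO or ionic complex, for 24 h without serum deprivation. After a PBS wash, live cells were imaged by laser-scanning confocal microscopy (water immersion ×60, 37 °C, 5% CO2).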

Series [2] has as its system 3T3-L1 cells. The experiment in a line: Cell cytotoxicity. Particulars: MTT, 24 h. The series is classed as cell-based. Summed up:
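3T3-L1 cells were differentiated under hypoxia (100 μM CoCl2 in differentiation medium, refreshed every 2 days) and treated for 24 h at 37 °C with the test compound, at 1.5 μg/μl ASO equivalent. MTT (5 mg/ml in complete DMEM) was then added for 5 h. Formazan was dissolved in DMSO and absorbance read. Viability (%) = OD(sample)/OD(control) × 100.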

Turning to “ASO: PS modified antisense-HIF1α-oligonucleotide, 5’-ACAACGCGGGCACCGATTCGCCATG-3’ (antisense ACAACGCGGGCACCGATTCGCCATG; all phosphorothioate, sugars by position and methylation of C not given here)”, the “cellular uptake, differentiation group under normoxia” value in the series on 3T3-L1 cells [1] (differentiation under normoxia (D)) is listed as “unable to internalize into cells”. Besides, the “cellular uptake, control group” value with 3T3-L1 cells [1] is listed as “unable to internalize into cells”. Besides, in the series with 3T3-L1 cells [2] (differentiation under hypoxia, 1.5 μg/μl ASO), the “cell viability under hypoxia compared to that of control” value is “statistically indistinguishable”. Also, the “concentration showing significant cell toxicity” value with 3T3-L1 cells [2] (non-differentiated control 3T3-L1 cells, AS-L containing 0-10 μg/μl of ASO) was not below 2 µg/µL.

In the case of “MMO: PS modified mismatch-HIF1α-oligonucleotide, 5’-GTGATCCCCTGCTCTTGCCGT-3’ (GTGATCCCCTGCTCTTGCCGT; all phosphorothioate, sugars by position and methylation of C not given here) [reference compound]”, the “cellular uptake, control group” value in the series on 3T3-L1 cells [1] is reported as “unable to internalize into cells”.
